Screening data (PubChem BioAssay)
STAT3 inh: reduces IL-6 driven STAT3 reporter signal | U3A cells, IL-6 STAT3-luciferase reporter, luminescence; host cell line lacks STAT1 | inhibition, % at 5.5 µM | hit rate 0.89% among 190,000;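 active = inhibition above the mean inhibition across all screened compounds plus 3 SD, cut at about 44% in these data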
STAT1 act: STAT1 signaling activation; NIH 3T3 STAT1-luciferase reporter, IFN-gamma, luminescence; 100% = IFN-gamma alone, no compound; activation (% of control), % at 5.5 µM; hit rate 2.6% among 200,000;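 active = activation above the screen-wide mean activation plus 3 SD, cut at about 130% in these data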
STAT3 act: increases IL-6 driven STAT3 reporter signal | AID 871 | U3A cells, IL-6 STAT3-luciferase reporter, luminescence; 100% = signal with IL-6 EC80 alone | activation (% of control), % at 5.6 µM | hit rate 0.91% among 190,000;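 active = activation above the screen-wide mean of compound activation plus 3 SD, cut at about 130% in these data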
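Test system: STAT3-luciferase reporter U3A cells; Detection: reporter luminescence signal; Times: 1 h compound pre-exposure, 6 h IL-6 stimulation, 37 °C; Benchmarks: IL-6-only high control; Also added: IL-6 stimulus at 33 ng/mL final.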
STAT1 inh: inhibitors of IFN-gamma induced STAT1 signaling; NIH 3T3 STAT1-luciferase reporter, luminescence; inhibition, % at 5.5 µM; hit rate 0.35% among 200,000; AID 920;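 active = inhibition above a set limit, the mean inhibition across all tested compounds plus 3 SD, cut at about 34% in these data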
NF-kB neuron act: raises NF-kB expression in human neuronal cells; NF-kB reporter expression; active compounds read high; fold change at 12.5 µM; hit rate 1.6% among 190,000; AID 1239; in the data active = fold change above about 3.3
APP 5'UTR act: activates APP 5'UTR luciferase reporter | SH-SY5Y APP 5'UTR luciferase reporter, luminescence; zero percent = DMSO vehicle wells | activation, % at 2 µM | hit rate 1% among 190,000 | AID 1276;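 active = activation above a set limit, based on mean plus 3 SD of controls, cut at about 140% in these data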
Numbers stand for hits. The list is not random: actives were taken first. Their share in the collection is about 4.9%.

For CS(=O)(=O)Nc1ccccc1C(=O)Nc1ccc2c(c1)OCCO2 the results were STAT3 inh inactive, STAT1 act inactive, STAT3 act inactive, STAT1 inh inactive, NF-kB neuron act inactive and APP 5'UTR act inactive.
Screening CCNC(=O)n1nccc1C(C)Oc1ccc(Cl)cc1 (stereo not drawn) returned STAT3 inh inactive, STAT1 act inactive, STAT3 act inactive, STAT1 inh inactive, NF-kB neuron act inactive and APP 5'UTR act inactive.
For COc1ccc(C(=O)COC(=O)c2cccnc2Cl)c(OC)c1 the results were STAT3 inh inactive, STAT1 act 141, STAT3 act inactive, STAT1 inh inactive, NF-kB neuron act inactive and APP 5'UTR act inactive.
For Cc1csc(SCC(=O)NC(C)c2ccccc2)n1 (stereo not drawn) the results were STAT3 inh inactive, STAT1 act inactive, STAT3 act inactive, STAT1 inh inactive, NF-kB neuron act inactive and APP 5'UTR act inactive.
For CCOC(=O)c1[nH]c2ccc(OC)cc2c1C the results were STAT3 inh inactive, STAT1 act 142, STAT3 act inactive, STAT1 inh inactive, NF-kB neuron act inactive and APP 5'UTR act inactive.
Screening Cc1ccc(SCC(=O)c2c(C)nc3cc(C)ccn23)cc1 returned STAT3 inh inactive, STAT1 act inactive, STAT3 act inactive, STAT1 inh inactive, NF-kB neuron act 3.5 and APP 5'UTR act inactive.
CCn1cc(C(=O)N2CCN(c3ccc(OC)cc3)CC2)c(=O)c2cc(S(=O)(=O)N3CCCCC3)ccc21 was read as STAT3 inh inactive, STAT1 act inactive, STAT3 act inactive, STAT1 inh inactive, NF-kB neuron act inactive and APP 5'UTR act inactive.
`CCOC(=O)Cc1nnc(Nc2ccc(C)cc2C)c2ccccc12` gave STAT3 inh inactive, STAT1 act inactive, STAT3 act inactive, STAT1 inh inactive, NF-kB neuron act inactive and APP 5'UTR act inactive.
Screening C=CCSc1n[nH]c(-c2ccc(OCCCC)cc2)n1 returned STAT3 inh inactive, STAT1 act inactive, STAT3 act inactive, STAT1 inh inactive, NF-kB neuron act inactive and APP 5'UTR act inactive.
COc1ccc(C2C3=C(Nc4ncnn42)c2ccccc2CCC3)cc1 (stereo not drawn) was read as STAT3 inh inactive, STAT1 act inactive, STAT3 act inactive, STAT1 inh inactive, NF-kB neuron act inactive and APP 5'UTR act inactive.
Screening Cc1ccccc1-c1nnc(SCc2ccccc2)o1 returned STAT3 inh inactive, STAT1 act 132, STAT3 act inactive, STAT1 inh inactive, NF-kB neuron act inactive and APP 5'UTR act inactive.
O=C(Nc1ccccc1)N1CC=C(c2ccc(F)cc2)CC1 was read as STAT3 inh inactive, STAT1 act 142, STAT3 act inactive, STAT1 inh inactive, NF-kB neuron act inactive and APP 5'UTR act inactive.
Cc1ccc(-c2nc3ccsc3c(=O)o2)cc1 was read as STAT3 inh inactive, STAT1 act 129, STAT3 act inactive, STAT1 inh inactive, NF-kB neuron act inactive and APP 5'UTR act inactive.
COc1cccc(-c2nc(-c3ccc4c(c3)NC(=O)CO4)cs2)c1 was read as STAT3 inh inactive, STAT1 act 142, STAT3 act inactive, STAT1 inh inactive, NF-kB neuron act inactive and APP 5'UTR act inactive.
`CC1(C)CN(c2ccccc2)N(Cc2ccc(F)cc2)C1=O` gave STAT3 inh inactive, STAT1 act inactive, STAT3 act inactive, STAT1 inh inactive, NF-kB neuron act inactive and APP 5'UTR act inactive.
`CCCCCCC1CC(=O)NC(=S)N1` (stereo not drawn) gave STAT3 inh inactive, STAT1 act inactive, STAT3 act inactive, STAT1 inh inactive, NF-kB neuron act inactive and APP 5'UTR act inactive.
Cc1ccc(C2=NCN(c3ccc(C(=O)O)cc3)C(=S)N2)cc1 was read as STAT3 inh inactive, STAT1 act 136, STAT3 act inactive, STAT1 inh inactive, NF-kB neuron act inactive and APP 5'UTR act inactive.
`O=C1CSC(c2ccccc2)N1CC(O)c1ccc([N+](=O)[O-])cc1` (stereo not drawn) gave STAT3 inh inactive, STAT1 act inactive, STAT3 act inactive, STAT1 inh inactive, NF-kB neuron act inactive and APP 5'UTR act inactive.
COc1ccccc1OCCN1CSC(=S)N(C)C1 was read as STAT3 inh inactive, STAT1 act inactive, STAT3 act inactive, STAT1 inh inactive, NF-kB neuron act 6.58 and APP 5'UTR act inactive.
